Key:
[1] = Displacement of [Phe13,125I]Tyr19]-MCH from human MCHR1 E4Q/A5T double mutant expressed in HEK293 cells by TopCount scintillation counting method; assay type: cell-based
[2] = Metabolic stability in human liver microsomes assessed as compound remaining at 3 uM measured after 10 min; assay type: ADME; conditions: read-out: Stability
Summary of the method: (§1)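 Test compound at 3.0 µM incubated with liver microsomes for 10 minutes; read-out is percent of parent remaining.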

[3] = Metabolic stability in rat liver microsomes assessed as compound remaining at 3 uM measured after 10 min; assay type: ADME; conditions: read-out: Stability; summary of the method: as §1
[4] = Lipophilicity, log P of the compound at pH 7 by HPLC analysis; assay type: physicochemical; conditions: buffer
Summary of the method: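 LogP determined by HPLC at pH 7.0.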

[5] = Protein binding in rat plasma assessed as unbound fraction; assay type: ADME, cell-free
Summary of the method: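 Plasma protein binding reported as % free drug in rat, DIO rat, dog, cynomolgus monkey, rabbit and human plasma.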

[6] = test system: Rattus norvegicus; test: Toxicity in DIO Sprague-Dawley rat assessed as biliary lesion formation at 10 mg/kg, po qd for 4 days; assay type: organism-based; conditions: in vivo, 96 h
[7] = Protein binding in Sprague-Dawley rat plasma at 10 mg/kg, po qd for 4 days; assay type: ADME, organism-based; conditions: read-out: PPB
[8] = test system: Rattus norvegicus; test: Antiobesity activity in pair-fed DIO Sprague-Dawley rat model assessed as reduction in body weight at 3 mg/kg, po qd for 28 days relative to vehicle control; assay type: functional; parameters: scale not given: the % may be the effect or the level left
Summary of the method: (§2)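 Obese male SD rats on diet-induced obesity, 8/group, dosed orally once daily for 28 days with phosphate prodrug (0.03–3 mg/kg parent) in 14% propylene glycol/1% Tween/85% water; rimonabant 10 mg/kg control; pair-fed groups matched to 1 and 3 mg/kg intake; body weight and food measured daily, % change versus vehicle.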

[9] = test system: Rattus norvegicus; test: Antiobesity activity in pair-fed DIO Sprague-Dawley rat model assessed as reduction in caloric intake at 1 mg/kg, po qd for 28 days relative to vehicle control; assay type: functional; parameters: scale not given: the % may be the effect or the level left; summary of the method: as §2
[10] = test system: Rattus norvegicus; test: Antiobesity activity in pair-fed DIO Sprague-Dawley rat model assessed as reduction in caloric intake at 3 mg/kg, po qd for 28 days relative to vehicle control; assay type: functional; parameters: scale not given: the % may be the effect or the level left; summary of the method: as §2
[11] = target: Melanin-concentrating hormone receptor 1 (Homo sapiens, UniProt Q99705); test: Antagonist activity at human MCHR1 expressed in HEK293 cells assessed as inhibition of MCH-stimulated calcium flux measured after 15 mins by FLIPR assay; assay type: functional, cell-based
[12] = Binding affinity to cynomolgus monkey MCHR1; parameters: species or system Macaca fascicularis
[13] = target: Melanin-concentrating hormone receptor 1 (Rattus norvegicus, UniProt P97639); test: Binding affinity to rat MCHR1
[14] = target: T1, Cytochrome P450 1A2 (Homo sapiens, UniProt P05177); test: Inhibition of CYP1A2 (unknown origin); assay type: ADME
T1 sequence (P05177 whole entry): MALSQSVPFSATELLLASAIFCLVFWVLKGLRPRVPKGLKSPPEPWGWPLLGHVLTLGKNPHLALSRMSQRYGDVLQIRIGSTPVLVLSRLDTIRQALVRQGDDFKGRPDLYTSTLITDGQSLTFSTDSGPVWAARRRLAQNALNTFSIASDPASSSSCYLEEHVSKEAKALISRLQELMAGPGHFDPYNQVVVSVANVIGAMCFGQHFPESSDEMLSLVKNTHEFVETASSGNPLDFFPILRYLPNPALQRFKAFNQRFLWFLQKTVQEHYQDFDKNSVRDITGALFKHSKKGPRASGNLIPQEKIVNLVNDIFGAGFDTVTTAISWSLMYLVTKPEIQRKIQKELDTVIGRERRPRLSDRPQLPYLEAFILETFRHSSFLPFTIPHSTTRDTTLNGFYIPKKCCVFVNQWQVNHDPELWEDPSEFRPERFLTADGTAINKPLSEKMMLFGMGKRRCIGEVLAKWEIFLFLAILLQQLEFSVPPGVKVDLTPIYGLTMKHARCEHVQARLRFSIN
Summary of the method: (§3)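 CYP1A2, 2C8, 2C9, 2C19, 2D6 and 3A4 tested for inhibition, with 40 µM as the top tested limit.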

[15] = target: T2, Cytochrome P450 2C8 (Homo sapiens, UniProt P10632); test: Inhibition of CYP2C8 (unknown origin); assay type: ADME; summary of the method: as §3
T2 sequence (P10632 whole entry): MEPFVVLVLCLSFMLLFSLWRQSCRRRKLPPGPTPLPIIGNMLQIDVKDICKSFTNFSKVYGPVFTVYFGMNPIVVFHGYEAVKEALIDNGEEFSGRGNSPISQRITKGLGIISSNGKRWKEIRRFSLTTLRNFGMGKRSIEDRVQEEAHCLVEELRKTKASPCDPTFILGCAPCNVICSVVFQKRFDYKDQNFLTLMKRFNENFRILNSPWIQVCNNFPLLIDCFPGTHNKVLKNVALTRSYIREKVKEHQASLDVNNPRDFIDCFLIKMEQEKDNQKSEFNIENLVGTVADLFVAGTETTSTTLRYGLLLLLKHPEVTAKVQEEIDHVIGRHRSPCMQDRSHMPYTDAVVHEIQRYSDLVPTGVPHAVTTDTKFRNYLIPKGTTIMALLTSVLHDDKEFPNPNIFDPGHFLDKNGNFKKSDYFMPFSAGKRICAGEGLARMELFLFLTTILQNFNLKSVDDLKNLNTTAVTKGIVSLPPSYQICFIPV

[16] = target: Cytochrome P450 2C9 (Homo sapiens, UniProt P11712); test: Inhibition of CYP2C9 (unknown origin); assay type: ADME; summary of the method: as §3
[17] = target: Cytochrome P450 2C19 (Homo sapiens, UniProt P33261); test: Inhibition of CYP2C19 (unknown origin); assay type: ADME; summary of the method: as §3
[18] = target: Cytochrome P450 2D6 (Homo sapiens, UniProt P10635); test: Inhibition of CYP2D6 (unknown origin); assay type: ADME
[19] = target: Cytochrome P450 3A4 (Homo sapiens, UniProt P08684); test: Inhibition of CYP3A4 (unknown origin); assay type: ADME
[20] = Mutagenic activity in Salmonella typhimurium by Ames test; assay type: toxicity; conditions: salmonella enterica subsp. enterica serovar typhimurium
[21] = target: hERG (KCNH2) (Homo sapiens, UniProt Q12809); test: Inhibition of human ERG at 10 uM
Summary of the method: (§4)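 In vitro ion-channel inhibition measured at 10 µM against hERG, Na (4 Hz) and L-type Ca channels; read-out is percent inhibition.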

[22] = target: L-type calcium channel (Homo sapiens, UniProt O60840+Q01668+Q13698+Q13936); test: Inhibition of L-type calcium channel (unknown origin) at 10 uM; summary of the method: as §4
[23] = Cardiotoxicity in anesthetized rabbit assessed as prolongation of QT intervals up to plasma concentration of 38 uM; assay type: toxicity, Oryctolagus cuniculus
Summary of the method: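 Anesthetized rabbits given compound to plasma concentrations up to 38 µM; QT and QRS duration, mean arterial blood pressure and heart rate recorded.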

[24] = AUC in rat at 1 mg/kg, iv; assay type: ADME, organism-based; conditions: in vivo
Summary of the method: (§5)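 Rats, dogs and cynomolgus monkeys, n = 3: parent 1 mg/kg i.v. in PEG400:DMAC:water (70:5:25), or phosphate prodrug 10 mg/kg oral in Methocel:Tween80:water (0.5:0.1:99.4); plasma parent compound, Cmax, Tmax, AUC0-∞, half-life, clearance, Vss and bioavailability derived.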

[25] = Half life in rat at 1 mg/kg, iv; assay type: ADME, organism-based; conditions: in vivo; summary of the method: as §5
[26] = Clearance in cynomolgus monkey at 1 mg/kg, iv; assay type: ADME, organism-based, Macaca fascicularis; conditions: in vivo; summary of the method: as §5
[27] = organism: Homo sapiens; test: Inhibition of human PDE4 using [3H]cAMP at 10 uM

hERG (KCNH2), sequence (Q12809 whole entry): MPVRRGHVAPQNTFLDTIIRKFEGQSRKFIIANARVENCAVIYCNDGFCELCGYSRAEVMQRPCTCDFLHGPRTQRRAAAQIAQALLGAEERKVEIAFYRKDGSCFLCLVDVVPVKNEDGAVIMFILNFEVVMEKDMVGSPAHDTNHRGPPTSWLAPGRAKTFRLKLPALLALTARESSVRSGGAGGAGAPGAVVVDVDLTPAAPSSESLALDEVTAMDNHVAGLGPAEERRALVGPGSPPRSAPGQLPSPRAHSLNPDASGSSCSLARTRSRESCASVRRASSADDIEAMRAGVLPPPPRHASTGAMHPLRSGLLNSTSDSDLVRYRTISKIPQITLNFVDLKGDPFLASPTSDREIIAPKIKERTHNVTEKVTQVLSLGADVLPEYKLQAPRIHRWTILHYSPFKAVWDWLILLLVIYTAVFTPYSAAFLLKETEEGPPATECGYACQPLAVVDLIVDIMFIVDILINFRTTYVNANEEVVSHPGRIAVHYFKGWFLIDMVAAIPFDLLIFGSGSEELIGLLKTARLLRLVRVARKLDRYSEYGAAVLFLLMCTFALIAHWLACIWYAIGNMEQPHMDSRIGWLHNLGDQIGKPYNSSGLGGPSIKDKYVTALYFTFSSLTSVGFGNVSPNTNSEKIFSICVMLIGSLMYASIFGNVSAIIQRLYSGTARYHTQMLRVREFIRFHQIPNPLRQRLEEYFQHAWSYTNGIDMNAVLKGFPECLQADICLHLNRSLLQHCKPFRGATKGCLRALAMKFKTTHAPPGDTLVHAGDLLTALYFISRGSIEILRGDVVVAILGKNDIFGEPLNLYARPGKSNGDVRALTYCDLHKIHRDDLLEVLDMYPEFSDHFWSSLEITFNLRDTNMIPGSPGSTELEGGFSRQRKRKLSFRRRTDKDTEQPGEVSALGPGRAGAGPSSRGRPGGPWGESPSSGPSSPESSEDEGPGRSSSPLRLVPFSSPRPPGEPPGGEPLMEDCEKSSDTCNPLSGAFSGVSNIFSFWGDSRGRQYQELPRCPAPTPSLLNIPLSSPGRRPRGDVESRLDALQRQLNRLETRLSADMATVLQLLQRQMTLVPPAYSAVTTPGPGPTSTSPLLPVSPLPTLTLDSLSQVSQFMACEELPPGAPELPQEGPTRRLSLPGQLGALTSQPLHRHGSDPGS
Cytochrome P450 2D6, sequence (P10635 whole entry): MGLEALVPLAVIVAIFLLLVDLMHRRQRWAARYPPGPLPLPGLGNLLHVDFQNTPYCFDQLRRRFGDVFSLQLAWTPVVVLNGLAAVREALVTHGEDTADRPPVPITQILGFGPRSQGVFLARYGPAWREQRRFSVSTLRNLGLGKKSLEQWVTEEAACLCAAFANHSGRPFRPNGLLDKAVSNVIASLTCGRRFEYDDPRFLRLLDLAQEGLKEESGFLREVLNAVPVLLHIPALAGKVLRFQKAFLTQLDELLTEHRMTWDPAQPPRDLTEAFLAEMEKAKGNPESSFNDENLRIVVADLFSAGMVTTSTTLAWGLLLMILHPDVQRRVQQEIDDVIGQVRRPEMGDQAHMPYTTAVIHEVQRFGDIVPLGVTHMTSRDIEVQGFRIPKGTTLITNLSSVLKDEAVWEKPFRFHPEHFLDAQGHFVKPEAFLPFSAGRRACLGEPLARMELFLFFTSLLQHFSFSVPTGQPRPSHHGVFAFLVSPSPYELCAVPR
Cytochrome P450 2C19, sequence (P33261 whole entry): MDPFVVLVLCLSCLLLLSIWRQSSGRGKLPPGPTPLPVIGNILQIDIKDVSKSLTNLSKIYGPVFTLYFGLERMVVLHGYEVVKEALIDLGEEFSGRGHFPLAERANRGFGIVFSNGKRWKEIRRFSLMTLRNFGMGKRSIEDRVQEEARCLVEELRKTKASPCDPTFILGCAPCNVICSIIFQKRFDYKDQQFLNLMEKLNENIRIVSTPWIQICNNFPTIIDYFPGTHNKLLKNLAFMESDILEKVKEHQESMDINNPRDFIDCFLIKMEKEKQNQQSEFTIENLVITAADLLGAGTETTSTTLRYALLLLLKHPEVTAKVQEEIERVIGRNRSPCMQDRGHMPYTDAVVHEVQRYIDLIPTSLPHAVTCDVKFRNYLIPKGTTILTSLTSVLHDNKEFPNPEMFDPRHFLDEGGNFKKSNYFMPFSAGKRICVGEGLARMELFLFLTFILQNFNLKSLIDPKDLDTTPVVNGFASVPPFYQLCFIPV
Cytochrome P450 2C9, sequence (P11712 whole entry): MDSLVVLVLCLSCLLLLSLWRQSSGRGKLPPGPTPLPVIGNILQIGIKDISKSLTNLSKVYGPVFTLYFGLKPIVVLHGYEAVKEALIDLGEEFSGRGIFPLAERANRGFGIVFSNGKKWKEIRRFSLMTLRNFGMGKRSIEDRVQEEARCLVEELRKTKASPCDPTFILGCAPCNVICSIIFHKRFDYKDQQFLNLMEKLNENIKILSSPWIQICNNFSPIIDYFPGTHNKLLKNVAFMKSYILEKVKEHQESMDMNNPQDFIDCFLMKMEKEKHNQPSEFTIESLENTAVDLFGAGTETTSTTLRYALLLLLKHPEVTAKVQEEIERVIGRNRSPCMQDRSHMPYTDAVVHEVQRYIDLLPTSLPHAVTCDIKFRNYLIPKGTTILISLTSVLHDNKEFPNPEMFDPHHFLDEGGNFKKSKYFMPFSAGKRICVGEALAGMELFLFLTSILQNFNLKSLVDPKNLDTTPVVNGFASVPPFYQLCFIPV
Melanin-concentrating hormone receptor 1 (Rattus norvegicus, UniProt P97639), sequence (P97639 whole entry): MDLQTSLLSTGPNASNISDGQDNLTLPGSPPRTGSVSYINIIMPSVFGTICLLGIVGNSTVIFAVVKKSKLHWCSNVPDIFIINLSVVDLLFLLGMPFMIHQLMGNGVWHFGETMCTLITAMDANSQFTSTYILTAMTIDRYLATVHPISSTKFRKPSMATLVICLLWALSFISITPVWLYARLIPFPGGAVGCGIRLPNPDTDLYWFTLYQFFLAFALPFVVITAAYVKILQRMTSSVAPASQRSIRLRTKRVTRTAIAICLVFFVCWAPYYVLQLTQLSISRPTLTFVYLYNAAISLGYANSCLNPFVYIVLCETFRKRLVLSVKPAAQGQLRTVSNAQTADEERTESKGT
Melanin-concentrating hormone receptor 1 (Homo sapiens, UniProt Q99705), sequence (Q99705 whole entry): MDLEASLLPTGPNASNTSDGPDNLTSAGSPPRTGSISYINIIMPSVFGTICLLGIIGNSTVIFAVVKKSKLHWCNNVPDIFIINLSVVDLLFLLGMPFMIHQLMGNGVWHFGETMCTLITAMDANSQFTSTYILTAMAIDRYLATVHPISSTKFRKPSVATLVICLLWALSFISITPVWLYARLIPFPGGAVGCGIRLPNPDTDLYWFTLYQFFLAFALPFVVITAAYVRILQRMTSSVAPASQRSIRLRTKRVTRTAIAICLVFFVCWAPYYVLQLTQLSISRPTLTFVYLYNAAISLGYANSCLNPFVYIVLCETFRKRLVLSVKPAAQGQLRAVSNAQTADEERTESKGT
Cytochrome P450 3A4, sequence (P08684 whole entry): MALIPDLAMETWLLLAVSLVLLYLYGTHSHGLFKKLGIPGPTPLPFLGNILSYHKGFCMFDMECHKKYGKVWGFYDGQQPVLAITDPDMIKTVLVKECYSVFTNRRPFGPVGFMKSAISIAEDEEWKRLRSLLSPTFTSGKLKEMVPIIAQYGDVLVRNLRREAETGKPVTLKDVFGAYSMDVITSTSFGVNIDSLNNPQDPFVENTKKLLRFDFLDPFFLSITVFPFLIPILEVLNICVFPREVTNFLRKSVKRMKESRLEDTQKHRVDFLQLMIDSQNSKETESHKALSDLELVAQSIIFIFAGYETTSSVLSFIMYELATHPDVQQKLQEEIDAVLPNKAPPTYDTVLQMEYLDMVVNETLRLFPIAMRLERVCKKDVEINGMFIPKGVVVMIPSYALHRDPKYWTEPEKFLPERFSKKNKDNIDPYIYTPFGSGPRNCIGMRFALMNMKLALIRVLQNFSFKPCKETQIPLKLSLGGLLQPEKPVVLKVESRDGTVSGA

- remaining at 10 min, 3 µM [2]: 90%
- remaining at 10 min, 3 µM [3]: 95%
- logP [4]: 4.8
- Fu [5]: 0.2%
- fraction unbound at 96 h [7]: < 0.02
- Kb [11]: 117 nM
- Ki [12]: 4.9 nM
- Ki [13]: 11.5 nM
- INH [14]: > 40 µM
- INH [15]: > 40 µM
- INH [16]: > 40 µM
- INH [17]: > 40 µM
- INH [18]: > 40 µM
- INH [19]: > 40 µM
- inhibition at 10 µM [22]: 15%
- AUC [24]: 11.5 µM·h
- half-life [25]: > 24 h
- clearance [26]: 1.7 mL/min/kg
- inhibition [27]: 68%
SMILES: COc1cc(-n2cnc3cc(-c4ccc(Cl)cc4)sc3c2=O)ccc1OCC1(O)CC(F)(F)C1
- Ki [1]: 16.9 nM
- Activity [6]: Non-Toxic
- Activity [8]: 4.1%
- Activity [9]: 14.3%
- Activity [10]: 14.7%
- Activity [20]: Non-Toxic
- inhibition at 10 µM [21]: 43%
- Activity [23]: Non-Toxic

From ChEMBL document CHEMBL3856239, “Synthesis and Antiobesity Properties of 6-(4-Chlorophenyl)-3-(4-((3,3-difluoro-1-hydroxycyclobutyl)methoxy)-3-methoxyphenyl)thieno[3,2-d]pyrimidin-4(3H)-one (BMS-814580): A Highly Efficacious Melanin Concentrating Hormone Receptor 1 (MCHR1) Inhibitor” (J Med Chem, 2016)
